Among the data in BindingDB's records for doi:10.1021/ml5002486 (National Institute of Diabetes and Digestive and Kidney …, 2014) are Kd values, retold here.

For experiment [1], the target named is T1, Adenosine receptor A2a (Homo sapiens, UniProt P29274). The experiment is described as follows: Displacement of [3H]4-[2-[7-amino-2-(2-furyl)-1,2,4-triazolo[1,5-a][1,3,5]triazin-5-yl-amino]ethylphenol from wild type human adenosine A2a receptor expressed in HEK293 cells assessed as radioligand Kd compound preincubated for 30 mins.
Target sequence in this assay (P29274 whole entry): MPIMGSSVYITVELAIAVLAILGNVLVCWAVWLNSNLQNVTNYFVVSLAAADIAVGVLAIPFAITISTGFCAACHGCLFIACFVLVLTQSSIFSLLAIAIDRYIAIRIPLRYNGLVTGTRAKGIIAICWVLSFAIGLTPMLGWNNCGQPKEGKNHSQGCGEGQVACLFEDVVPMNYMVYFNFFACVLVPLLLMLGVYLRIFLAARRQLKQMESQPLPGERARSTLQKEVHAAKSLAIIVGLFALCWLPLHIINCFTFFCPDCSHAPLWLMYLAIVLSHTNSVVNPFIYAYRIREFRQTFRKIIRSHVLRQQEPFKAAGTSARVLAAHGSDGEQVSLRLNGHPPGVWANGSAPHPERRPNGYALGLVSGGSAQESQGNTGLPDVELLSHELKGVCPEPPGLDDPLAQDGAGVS
The target in experiment [2] is T1, Adenosine receptor A2a. The experiment is described as follows: Displacement of [3H]4-[2-[7-amino-2-(2-furyl)-1,2,4-triazolo[1,5-a][1,3,5]triazin-5-yl-amino]ethylphenol from wild type human adenosine A2a receptor expressed in COS-7 cells assessed as radioligand Kd compound preincubated for 30 mins. A digest of the protocol: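 WT, K150A or K153A human A2A receptor was transiently transfected into COS-7 cells. Membranes were preincubated with or without compound, then washed. Saturation binding used antagonist radioligand [3H]7, with nonspecific binding defined by 10 μM NECA. Kd (nM) and Bmax (pmol/mg protein) were derived from the saturation curves.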
Target sequence in this assay (P29274 whole entry): as above

Experiment [3] has as its target T1, Adenosine receptor A2a. Description: Displacement of [3H]4-[2-[7-amino-2-(2-furyl)-1,2,4-triazolo[1,5-a][1,3,5]triazin-5-yl-amino]ethylphenol from human adenosine A2a receptor K150A mutant expressed in COS-7 cells assessed as radioligand Kd compound preincubated for 30 mins.
Target sequence in this assay (P29274 whole entry, looked up): as the sequence (P29274 whole entry) above

The term Kd denotes the concentration at which binding is half-saturated. Turning to `CCNC(=O)[C@H]1O[C@@H](n2cnc3c(N)nc(NCCc4ccc(CCC(=O)Nc5ccc(OC(C)=O)c([N+](=O)[O-])c5)cc4)nc32)[C@H](O)[C@@H]1O`, the Kd at Adenosine receptor A2a [1] stood at 5 nM; at Adenosine receptor A2a [2] it was 2.2 nM; on Adenosine receptor A2a [3] it was 3.17 nM.

For `CCNC(=O)[C@H]1O[C@@H](n2cnc3c(N)nc(NCCc4ccc(CCC(=O)Nc5ccc(OC(=O)CCCCN=[N+]=[N-])c([N+](=O)[O-])c5)cc4)nc32)[C@H](O)[C@@H]1O`, at Adenosine receptor A2a [1], the Kd is 3.2 nM.
